Screening data: PubChem BioAssay, Sanford-Burnham Center for Chemical Genomics
DNMT1 inh – DNMT1 (human) enzyme inhibition; inhibition (reported as % activation of signal), % at 10 µM; P26358; DNMT1 molecular beacon, Hinp1I cleavage, fluorescence; hit rate 0.83% among 360,000; in the data active = inhibition above about 50%
Rpn11 block – Rpn11 (human) deubiquitinase inhibition. human 26S proteasome, Ub4-pepOG fluorescence polarization; 20S core pre-blocked with epoxomicin. inhibition, % at 20 µM. hit rate 0.59% among 360,000. AID 588493;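 active = inhibition at 20 µM, scaled to each plate's controls, above about 33%, limit read from the data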
CSN inh – inhibitors of human CSN-mediated cullin deneddylation | Purified CSN, SCF-Nedd8-OG deneddylation, fluorescence polarization | AID 651999 | inhibition, % at 12.5 µM | hit rate 0.38% among 360,000;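 active = pattern-corrected inhibition above about 35%, with an unprinted fluorescence ratio check between 0.5 and 1.5, limit read from the data, passing the limit was not always enough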;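 also: 0% = enzyme with substrate and 100% = substrate without enzyme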
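Assay system: Purified human Csn5 enzyme expressed in HEK293T cells | Amount: Enzyme 0.24 nM | Measured by: Fluorescence polarization readout | Medium: Tris/NaCl/DTT buffer, pH 7.5 | Compound dosing: One concentration, 12.5 µM, 0.25% DMSO | Times: 90 min incubation of compound, enzyme and substrate at room temperature | Control set: no-enzyme wells high, enzyme-with-substrate wells low | Read-out: % inhibition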
SUMO1-SIM PPI – modulators of human SUMO1-mediated protein-protein interactions | inhibition, % at 20 µM | AID 602429 | hit rate 0.33% among 360,000 | SUMO1 binding to a labelled peptide, TR-FRET, 1 h; in the data active = inhibition above about 37%
MT1-MMP act inh – blocks activation of human MT1-MMP; AID 651647; hit rate 0.061% among 360,000; P50281; GFP/RFP ratio change, % at 20 µM; HT1080 RFP-PRO-GFP cells, GFP/RFP ratio fluorescence, overnight; percent of plate control window, DMSO zero;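 active = GFP/RFP ratio change of at least 30% with cell ATP level not reduced by more than half and red fluorescence within 50% of control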
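Compound: 20 µM single dose, 1% DMSO / System: HT1080 RFP-PRO-GFP cells / Controls: DMSO and RFP-L50D-GFP cell wells / Read-out basis: GFP/RFP fluorescence ratio / Schedule: overnight compound exposure at 37 °C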
SKN-1 inh – inhibitors of C. elegans SKN-1; AID 624304; C. elegans VP596 Pgst-4::GFP/RFP ratio, acrylamide-induced, 24 h; inhibition, % at 21.8 µM; hit rate 0.49% among 360,000;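 active = interference check ratio from 0.5 to 1.5 plus GFP to RFP signal ratio inhibition reaching or exceeding a fixed threshold, cut at about 30% in these data, passing the limit was not always enough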
* marks the source's active call; other numbers are inactive results. In the library only some 2.3% were active in any assay of this set; here they are far more common.

COc1ccc(C(O)c2nc(-c3ccc(OC)c(OC)c3)cs2)cc1 (stereo unspecified) was read as DNMT1 inh -2.5, Rpn11 block -7.1, CSN inh 2.0, SUMO1-SIM PPI -4.0, MT1-MMP act inh 4.5 and SKN-1 inh 7.7.
`CC(=O)c1cccc(NC(=O)N2CCCC2C(=O)Nc2c(C)cccc2C)c1` (stereo unspecified) gave DNMT1 inh 3.9, Rpn11 block 3.2, CSN inh -1.9, SUMO1-SIM PPI 0.5, MT1-MMP act inh -4.4 and SKN-1 inh 37.2*.
`O=C(CN1C(=O)/C(=C/c2cccc(Cl)c2)SC1=S)NC1C=CS(=O)(=O)C1` (stereo unspecified) gave DNMT1 inh 3.6, Rpn11 block -1.1, CSN inh -1.6, SUMO1-SIM PPI -14.9, MT1-MMP act inh 3.7 and SKN-1 inh -35.9.
For CCOc1ccc(/C=C2\CCCc3c2nc2ccccc2c3C(=O)O)cc1OC the results were DNMT1 inh 78.1*, Rpn11 block -183.0, CSN inh -71.2, SUMO1-SIM PPI -18.9, MT1-MMP act inh -74.6 and SKN-1 inh -64.8.
COc1ccc(Cl)cc1C(=O)NCCN(C)C was read as DNMT1 inh 1.1, Rpn11 block -11.2, CSN inh 3.3, SUMO1-SIM PPI 0.9, MT1-MMP act inh 0.2 and SKN-1 inh -2.9.
Cc1ccc(C2CC(C(F)(F)F)n3nc(C(=O)NCc4c(C)nn(C)c4C)c(Cl)c3N2)cc1 (stereo unspecified) was read as DNMT1 inh -9.4, Rpn11 block 12.9, CSN inh -5.5, SUMO1-SIM PPI -0.9, MT1-MMP act inh 2.6 and SKN-1 inh 46.1*.
For N#C/C(=C\c1ccc(OCc2ccc(F)cc2)cc1)C(=O)Nc1cccc(C(=O)O)c1 the results were DNMT1 inh -2.9, Rpn11 block -1.9, CSN inh 20.6, SUMO1-SIM PPI 25.7, MT1-MMP act inh -2.3 and SKN-1 inh 12.5.
O=C(O)Cc1ccc(S(=O)(=O)N2CCCC2)s1 was read as DNMT1 inh 67.0*, Rpn11 block -7.8, CSN inh 14.9, SUMO1-SIM PPI 9.7, MT1-MMP act inh -2.4 and SKN-1 inh 5.0.
Screening CCN(CC)C(=O)C1=C(C)N(Cc2ccc(C(C)(C)C)cc2)C(=O)C(CC(=O)NCc2ccco2)C1 (stereo unspecified) returned DNMT1 inh -1.4, Rpn11 block 5.3, CSN inh -1.4, SUMO1-SIM PPI -2.8, MT1-MMP act inh 5.5 and SKN-1 inh 7.5.
For Cn1c(NCc2ccccc2F)nc2cc(-c3cccc(C(F)(F)F)c3)sc2c1=O the results were DNMT1 inh 34.8, Rpn11 block -2.7, CSN inh -1.1, SUMO1-SIM PPI -7.0, MT1-MMP act inh -0.1 and SKN-1 inh 10.5.
For C=CCn1c(=O)/c(=C/c2ccc(O)cc2)s/c1=C(/C#N)c1nnc2n1CCCCC2 the results were DNMT1 inh 4.4, CSN inh 97.5*, SUMO1-SIM PPI -64.0, MT1-MMP act inh -220.2 and SKN-1 inh 10.3.
For COc1ccc(C(=O)NCCN(C)C)c2nc3ccccc3cc12 the results were DNMT1 inh 56.3*, Rpn11 block -14.0, CSN inh -9.4, SUMO1-SIM PPI -19.5, MT1-MMP act inh 13.8 and SKN-1 inh 22.6.
CC1(C)OC(=O)C2=C(C[C@@H](C3CCCC3)O[C@H]2c2ccc(Cl)cc2)O1 was read as CSN inh 0.8, SUMO1-SIM PPI 5.0, MT1-MMP act inh 2.4 and SKN-1 inh -8.2.
For NC(=O)c1ccccc1NC(=O)c1cccc(C(=O)Nc2ccccc2C(N)=O)n1 the results were DNMT1 inh 14.8, Rpn11 block 3.1, CSN inh 35.2*, SUMO1-SIM PPI -12.1, MT1-MMP act inh -0.1 and SKN-1 inh -1.8.
`COc1ccc(C(=O)Nc2cc(C(C)=O)c(/C=C/N(C)C)oc2=O)cc1` gave DNMT1 inh 1.4, CSN inh 52.2*, SUMO1-SIM PPI -27.6, MT1-MMP act inh -116.6 and SKN-1 inh -40.0.
`COC(=O)c1cc(Cl)ccc1NCC(N)c1ccccc1` (stereo unspecified) gave DNMT1 inh -11.1, Rpn11 block -7.6, CSN inh 2.1, SUMO1-SIM PPI -4.8, MT1-MMP act inh 5.2 and SKN-1 inh -2.5.
Screening C(=N\N1CCN(Cc2ccccc2)CC1)/c1ccc(-c2ccccc2)cc1 returned DNMT1 inh 9.6, Rpn11 block -3.3, CSN inh 1.6, SUMO1-SIM PPI 0.9, MT1-MMP act inh 1.0 and SKN-1 inh -0.4.
COC(=O)c1sccc1-n1cc2c(c1-c1ccccc1)c(=O)n(C)c(=O)n2C was read as DNMT1 inh 2.0, Rpn11 block -7.7, CSN inh 1.1, SUMO1-SIM PPI 1.2, MT1-MMP act inh 0.7 and SKN-1 inh -2.8.
Screening COc1cc(C(=O)N2CCC2(C)C(=O)O)cc(OC)c1OC (stereo unspecified) returned DNMT1 inh 1.4, Rpn11 block 0.2, CSN inh 0.1, SUMO1-SIM PPI -2.7, MT1-MMP act inh 0.8 and SKN-1 inh -7.6.
Screening COc1cccc2cc(C(=O)NNC(=O)c3ccc(Br)cc3)c(=O)oc12 returned DNMT1 inh 7.3, Rpn11 block 15.0, CSN inh 109.6*, SUMO1-SIM PPI -10.9, MT1-MMP act inh 5.6 and SKN-1 inh -6.0.
CCN(CC)C(=O)C1=C(C)N(Cc2ccc(OC)cc2)C(=O)C(CC(=O)NCC2CCCCC2)C1 (stereo unspecified) was read as DNMT1 inh 3.0, Rpn11 block 3.7, CSN inh 4.1, SUMO1-SIM PPI 2.5, MT1-MMP act inh 1.5 and SKN-1 inh 19.6.
For N#Cc1ccsc1NC(=O)c1ccc2ncsc2c1 the results were DNMT1 inh -3.8, CSN inh 58.9*, SUMO1-SIM PPI 23.7, MT1-MMP act inh -24.0 and SKN-1 inh 21.9.
Screening COCCNC(=O)C1(C)CCN(C(=O)c2sc(-c3ccccc3)nc2C)C1 (stereo unspecified) returned DNMT1 inh 0.6, Rpn11 block -0.1, CSN inh -5.8, SUMO1-SIM PPI 0.5, MT1-MMP act inh 5.2 and SKN-1 inh -13.0.
Cc1cc(Br)cn2c(Cc3ccsc3)c(-c3ccc(F)cc3)nc12 was read as DNMT1 inh -131.4, Rpn11 block -10.8, CSN inh -2.9, SUMO1-SIM PPI -0.5, MT1-MMP act inh -2.5 and SKN-1 inh 23.3.
`CCN(CC)c1ccc(N=Cc2ccc([N+](=O)[O-])o2)cc1` gave DNMT1 inh 17.9, Rpn11 block 8.7, CSN inh -8.2, SUMO1-SIM PPI -21.5, MT1-MMP act inh 5.6 and SKN-1 inh 10.0.
Cc1cc(CC(C)C)n(-c2nc3ccccc3c(=O)n2OCc2ccccc2)n1 was read as DNMT1 inh -1.3, Rpn11 block -7.7, CSN inh 2.7, SUMO1-SIM PPI -2.7 and SKN-1 inh 37.1*.
COC(=O)[C@H](NC(=O)c1cc(-c2ccccc2)sc1N)C(C)C was read as CSN inh -1.8, SUMO1-SIM PPI -9.3, MT1-MMP act inh -0.2 and SKN-1 inh -7.1.
